# The source made the active and inactive calls. The rule behind the calls is not given here.
# Key:
# [1] = tested on: MCF7; experiment: Antiproliferative activity against human MCF7 cells assessed as growth inhibition after 72 hrs by MTT assay; conditions: MCF7, 72 h
# [2] = tested on: HeLa; experiment: Antiproliferative activity against human HeLa cells assessed as growth inhibition after 72 hrs by MTT assay
# [3] = target: Serine/threonine-protein kinase PLK3 (Homo sapiens, UniProt Q9H4B4); experiment: Inhibition of recombinant Plk3 (unknown origin)
# [4] = tested on: HeLa; experiment: Induction of apoptosis in human HeLa cells assessed as PARP cleavage at 1 uM after 24 to 48 hrs by Western blot analysis; type: functional, cell-based
# Procedure, shortened: (§1)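 HeLa cells exposed to 1 µM for 24 h, with treatment continued to 48 h. Cell proteins analysed by western blot for PARP, total Caspase-3 and its cleaved active form.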
# [5] = tested on: HeLa; experiment: Induction of apoptosis in human HeLa cells assessed as apoptotic cells at 1 uM after 24 hrs using annexin V/propidium iodide double staining by flow cytometry (reference value: 4.4 %); type: functional
# [6] = target: Serine/threonine-protein kinase PLK2 (Homo sapiens, UniProt Q9NYY3); experiment: Inhibition of recombinant Plk2 (unknown origin)
# [7] = tested on: HeLa; experiment: Induction of apoptosis in human HeLa cells assessed as increase in cleaved caspase-3 level at 1 uM after 24 to 48 hrs by Western blot analysis; type: functional, cell-based; procedure, shortened: as §1
# Serine/threonine-protein kinase PLK3, sequence (Q9H4B4 whole entry): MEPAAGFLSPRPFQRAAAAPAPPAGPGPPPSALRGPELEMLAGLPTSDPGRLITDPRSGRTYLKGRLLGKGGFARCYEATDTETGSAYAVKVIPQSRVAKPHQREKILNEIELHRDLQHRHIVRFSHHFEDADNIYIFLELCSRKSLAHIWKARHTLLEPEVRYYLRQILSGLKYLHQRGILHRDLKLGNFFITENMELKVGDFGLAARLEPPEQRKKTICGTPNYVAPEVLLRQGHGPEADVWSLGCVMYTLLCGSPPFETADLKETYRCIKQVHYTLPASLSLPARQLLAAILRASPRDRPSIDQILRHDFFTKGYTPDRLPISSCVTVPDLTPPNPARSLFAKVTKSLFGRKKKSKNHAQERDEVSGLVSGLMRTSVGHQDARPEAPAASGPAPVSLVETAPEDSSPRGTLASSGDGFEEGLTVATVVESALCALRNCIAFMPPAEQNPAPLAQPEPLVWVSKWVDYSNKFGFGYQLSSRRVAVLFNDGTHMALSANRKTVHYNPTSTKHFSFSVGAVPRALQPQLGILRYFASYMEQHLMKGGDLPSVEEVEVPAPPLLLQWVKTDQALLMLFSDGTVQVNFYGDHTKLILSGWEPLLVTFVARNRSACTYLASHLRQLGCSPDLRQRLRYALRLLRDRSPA
# Serine/threonine-protein kinase PLK2, sequence (Q9NYY3 whole entry): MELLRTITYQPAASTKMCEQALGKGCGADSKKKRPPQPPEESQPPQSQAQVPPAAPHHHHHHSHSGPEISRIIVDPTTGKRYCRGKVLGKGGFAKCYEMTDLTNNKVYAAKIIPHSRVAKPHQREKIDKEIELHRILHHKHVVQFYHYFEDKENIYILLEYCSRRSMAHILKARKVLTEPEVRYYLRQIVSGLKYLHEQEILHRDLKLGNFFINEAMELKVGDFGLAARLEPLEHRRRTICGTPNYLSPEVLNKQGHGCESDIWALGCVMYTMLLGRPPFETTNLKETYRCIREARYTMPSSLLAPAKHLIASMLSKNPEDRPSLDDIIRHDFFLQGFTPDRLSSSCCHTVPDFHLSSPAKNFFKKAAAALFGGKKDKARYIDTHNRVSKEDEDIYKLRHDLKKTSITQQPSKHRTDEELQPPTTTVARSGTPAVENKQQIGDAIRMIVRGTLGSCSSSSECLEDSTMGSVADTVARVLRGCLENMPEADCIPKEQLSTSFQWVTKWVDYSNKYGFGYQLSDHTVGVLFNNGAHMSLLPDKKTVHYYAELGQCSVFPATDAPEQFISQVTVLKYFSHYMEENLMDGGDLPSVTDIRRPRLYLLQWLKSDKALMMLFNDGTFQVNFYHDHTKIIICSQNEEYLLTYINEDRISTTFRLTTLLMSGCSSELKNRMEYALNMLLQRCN
SMILES,IC50 [1],IC50 [2],IC50 [3],Activity [4],Activity [5],IC50 [6],Activity [7]
O=C(O)CCc1cn(CC(O)CN2CCCC2)c2ccccc12 (racemic),> 10 µM,4.95 µM,–,–,–,–,–
O=C(O)CCc1cn(CC(O)CN2CCCCC2)c2ccccc12 (racemic),8.79 µM,> 10 µM,–,–,–,–,–
CN1CCN(CC(O)Cn2cc(CC(=O)O)c3ccccc32)CC1 (racemic),2.44 µM,3.97 µM,–,–,–,–,–
CN1CCN(CC(O)Cn2cc(C(=O)O)c3ccccc32)CC1 (racemic),> 10 µM,> 10 µM,–,–,–,–,–
CCN(CC)CC(O)Cn1cc(C(=O)O)c2ccccc21 (racemic),4.37 µM,6.72 µM,–,–,–,–,–
CCN(CC)CC(O)Cn1cc(CC(=O)O)c2ccccc21 (racemic),3.16 µM,6.63 µM,–,–,–,–,–
O=C(O)Cc1cn(CC(O)CN2CCOCC2)c2ccccc12 (racemic),> 10 µM,2.13 µM,–,–,–,–,–
O=C(O)Cc1cn(CC(O)CN2CCCC2)c2ccccc12 (racemic),1.15 µM,0.72 µM,> 50 µM,Active,12.7%,> 50 µM,Active
O=C(O)c1cn(CC(O)CN2CCCCC2)c2ccccc12 (racemic),5.33 µM,4.92 µM,–,–,–,–,–
O=C(O)Cc1cn(CC(O)CN2CCCCC2)c2ccccc12 (racemic),1.89 µM,0.97 µM,–,–,–,–,–
CC1=CC(=O)C(C(C)C)=CC1=O [THYMOQUINONE],6.19 µM,2.06 µM,> 50 µM,–,–,14.7 µM,–
O=C(O)c1cn(CC(O)CN2CCCC2)c2ccccc12 (racemic),> 10 µM,7.34 µM,–,–,–,–,–
